# Results of several laboratories.
# Target: BDNF/NT-3 growth factors receptor (NTRK2, Homo sapiens, UniProt Q16620)
Compound,assay,conditions,remaining binding [%]
CN(c1nccc(-c2cnn3ncccc23)n1)C1CC1,binding,1 µM,100
COc1ncc2cc3ccccc3nc2c1C#N,"cell-free assay, competition with immobilised ligand",5 µM,98
CCS(=O)(=O)c1cc2cc(C[C@@](O)(CC(C)(C)c3ccc(F)cc3C(N)=O)C(F)(F)F)[nH]c2cn1,"cell-free assay, competition with immobilised ligand",1 µM,84
CN(CCCC(F)(F)F)c1nccc(-c2cnn3ncccc23)n1,binding,1 µM,100
O=C(Nc1c[nH]nc1C(=O)NC1CCNCC1)c1cc(F)cc(F)c1,"binding, competition with immobilised ligand",1 µM,71
c1cncc(-c2cccc(Nc3nccc(NC4CCCCC4)n3)c2)c1,"binding, competition with immobilised ligand",10 µM,16
C=CC(=O)N1CCC(C(=O)NCC(=O)N2CCN(c3nc(-c4cnc(N)nc4C(F)F)nc(N4CCOCC4)n3)CC2)CC1,"binding, competition with immobilised ligand",1 µM,89
N[C@@H]1CCN(c2nccc(-c3cnn4ncccc34)n2)C1,binding,1 µM,100
CN(C)CC#Cc1ccc(OCCCc2sc(N3CCc4cccc(C(=O)Nc5nc6ccccc6s5)c4C3)nc2C(=O)O)c(F)c1,"cell-free assay, competition with immobilised ligand",1 µM,100
O=C(c1ccc(Nc2ncc(Cl)c(-c3ccc(Cl)s3)n2)cc1)N1CCC(N2CCCC2)CC1,"binding, competition with immobilised ligand",1 µM,5.3
Cc1cnn2ncc(-c3ccnc(N(C)C)n3)c2c1,binding,1 µM,84
O=C(O)[C@@H]1[C@@H](Cn2nnc3ccccc3c2=O)CC[C@H]1C(=O)c1ccc(OCCC2CCOCC2)cc1,"cell-free assay, competition with immobilised ligand",1 µM,93
O=C(NCCCN1CCOCC1)c1ccc(Nc2ncc(Cl)c(-c3ccc(Cl)s3)n2)cc1,"binding, competition with immobilised ligand",1 µM,15
C[C@@H]1CCN(c2nccc(-c3cnn4ncccc34)n2)C1,binding,1 µM,72
Nc1ncc2c(n1)-c1c([nH]c3ccc(C#CC4CC4)cc13)CCCC2,"binding, competition with immobilised ligand",1 µM,77
CC(C)CC(=O)N1CCc2nc(-c3ccc(Br)cc3)nc(N(C)Cc3ccccc3)c2C1,"cell-free assay, competition with immobilised ligand",0.1 µM,100
COc1cnc(Nc2cccc(S(N)(=O)=O)c2)nc1N1CCN(c2ccccc2)CC1,"binding, competition with immobilised ligand",1 µM,75
CC1=C(C#N)C(c2ccc3c(c2)c(NC(=O)c2ccccc2C)nn3C)C(C#N)=C(C)N1,"cell-free assay, competition with immobilised ligand",1 µM,72
F[C@@H]1CCN(c2nccc(-c3cnn4ncccc34)n2)C1,binding,1 µM,100
CN([C@@H]1CCc2c(CC(=O)O)c3cc(S(C)(=O)=O)ccc3n2C1)S(=O)(=O)c1ccc(F)cc1,"cell-free assay, competition with immobilised ligand",1 µM,100
O=C(c1ccc(Nc2ncc(Cl)c(-c3cc4ccccc4s3)n2)cc1)N1CCC(N2CCCC2)CC1,"binding, competition with immobilised ligand",1 µM,13
